Experiments:
[1] = Inhibitory concentration against hepatitis C virus NS5B-mediated RNA synthesis in HBI10A cells; type: functional, cell-based; details: Homo sapiens
[2] = Effective concentration against hepatitis C virus RNA replication in a subgenomic bicistronic replicon in HBI10A cells; type: functional, cell-based; details: Homo sapiens
Summary of the method: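 Stable Huh-7-derived HBI10A hepatoma line carrying a subgenomic bicistronic HCV replicon. Compound incubated with cells for 24 h. Relative replicon RNA then quantified by in situ ribonuclease protection assay.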

[3] = Cytotoxic concentration of compound in human HBI10A cells infected with hepatitis C virus in MTS assay; type: functional
Summary of the method: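 MTS cytotoxicity run on samples parallel to the replicon assay, at the same time (24 h compound exposure). Cells plated at 2.0 × 10⁴/well and compound added next day at 2× in medium. Incubation at 37 °C, 5% CO₂. MTS reagent added for 1 h, then absorbance read at 490 nm.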

[4] = Average intracellular Metabolism was measured in human HBI10A cells after 23 hr of incubation; type: functional
Summary of the method: (§1)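 Radiolabeled 5-[³H] compound at 2 µM incubated with Huh-7 (passage 27) or HBI10A (passage 15) cells for 3 or 23 h. Cells extracted and analysed by ion pair reverse-phase HPLC. Triphosphate reported as pmol/million cells, with major metabolic byproducts noted. Averages of at least three separate experiments.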

Huh-7 [5] = experiment: Average intracellular Metabolism was measured in human Huh-7 cells after 3 h of incubation; type: functional; summary of the method: as §1
[6] = Average intracellular Metabolism was measured in human HBI10A cells after 3 h of incubation; type: functional; summary of the method: as §1
Huh-7 [7] = experiment: Average intracellular Metabolism was measured in human Huh-7 cells after 23 hr of incubation; type: functional; summary of the method: as §1

IC50 [1]	EC50 [2]	SMILES	CC50 [3]	Activity [4]	Activity (Huh-7 [5])	Activity [6]	Activity (Huh-7 [7])
0.6 µM	> 50 µM	Nc1nc2c(ncn2[C@@H]2O[C@H](CO)C[C@H]2O)c(=O)[nH]1	–	–	–	–	–
1.2 µM	> 50 µM	CO[C@@H]1[C@H](O)[C@@H](CO)O[C@H]1n1cnc2c(O)nc(N)nc21	–	–	–	–	–
–	> 50 µM	CO[C@@H]1[C@H](O)[C@@H](COP(=O)(OCCSC(=O)C(C)(C)C)OCCSC(=O)C(C)(C)C)O[C@H]1n1ccc2c(O)nc(N)nc21	> 100 µM	–	–	–	–
3.8 µM	21 µM	CO[C@@H]1[C@H](O)[C@@H](CO)O[C@H]1n1ccc(N)nc1=O	> 100 µM	0.18 pmol/million cells	0.17 pmol/million cells	0.05 pmol/million cells	0.61 pmol/million cells

From ChEMBL document CHEMBL1145189, “Synthesis and evaluation of S-acyl-2-thioethyl esters of modified nucleoside 5'-monophosphates as inhibitors of hepatitis C virus RNA replication” (J Med Chem, 2005)
